How the values were obtained:
[1] = Cytotoxicity against mouse L929 cells after 48 hrs by resazurin assay; type: cell-based; settings: read-out: LC50
How it was run: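 L929 fibroblasts, 15×10^3 cells/well in MEM, attached 3 h. Exposed to compounds for 48 h at 37 °C, 5% CO2. Resazurin (2 mM solution in PBS) added for 3 h; fluorescence read at 535/590 nm to give % cytotoxicity. Triplicate wells, three independent runs. LC50 taken from concentration vs %C curves, mean ± SD.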

Trypanosoma cruzi [2] = test: Antichagasic activity against Trypanosoma cruzi CL-B5 epimastigotes […] assessed as growth inhibition after 72 hrs by beta galactosidase reporter gene assay; type: functional, organism-based
How it was run: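 Then CPRG (200 µM final, pH 7.4) in Triton X-100 added for 3 h at 37 °C, A595 read. Triplicates, three independent runs; IC50 from dose–response of %growth inhibition, mean ± SD.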

[3] = Selectivity index, ratio of LC50 for mouse L929 cells to IC50 for Trypanosoma cruzi CL-B5 lacZ epimastigotes […]; type: toxicity, cell-based; settings: read-out: Ratio LC50/IC50
How it was run: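 SI = LC50 (L929, 48 h resazurin) / epimastigote IC50. […] CPRG (200 µM final, 0.9% Triton X-100, pH 7.4) added for 3 h at 37 °C, A595 read. Triplicates, n = 3; IC50 from %EGI curves.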

Trichomonas vaginalis [4] = test: Trichomonacidal activity against metronidazole-sensitive Trichomonas vaginalis JH31A#4 trophozoites after 24 hrs by resazurin dye based fluorescence assay; type: functional, organism-based; settings: JH31A#4, 24 h
How it was run: (§1)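 Trophozoites in TYM with 10% FBS, 37 °C, 5% CO₂, seeded at 10⁵/mL in glass tubes. After 5 h, compounds added at 9.37–300 µM final (DMSO <0.2%). Viability read by resazurin fluorimetry after 24 h at 37 °C. Metronidazole 25 µM as reference. At least two runs in triplicate; IC50 with 95% limits by probit.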

[5] = Selectivity index, ratio of LC50 for mouse L929 cells to IC50 for Trypanosoma cruzi CL-B5 lacZ amastigotes in mouse L929 cells; type: toxicity, cell-based; settings: read-out: Ratio LC50/IC50
How it was run: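 SI = LC50 (L929, 48 h resazurin) / amastigote IC50. Amastigotes: L929 cells (10,000/well, MEM) infected overnight at 33 °C with CL-B5 lacZ tissue-culture trypomastigotes (1:6 cell:parasite), washed, then exposed to compounds for 7 days. CPRG (400 µM final, 3% Triton X-100, pH 7.4) added for 3 h at 37 °C, A595 read. Triplicates; IC50 from %AGI curves. Assayed only when epimastigote SI warranted.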

Trypanosoma cruzi [6] = test: Antichagasic activity against Trypanosoma cruzi CL-B5 intracellular amastigotes in mouse L929 cells assessed as growth inhibition after 7 days by beta galactosidase reporter gene assay; type: functional, organism-based; settings: CL-B5, L929, 168 h
How it was run: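 L929 fibroblasts (10,000/well, MEM) infected overnight at 33 °C, 5% CO₂ with CL-B5 lacZ tissue-culture trypomastigotes (1:6 cell:parasite). Washed, then 7 days with compound in fresh MEM. CPRG (400 µM final, pH 7.4) in 3% Triton X-100 for 3 h at 37 °C, A595. Triplicates; IC50 from %amastigote growth inhibition curves, mean ± SD.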

[7] = Selectivity index, ratio of CC50 for african green monkey Vero cells to IC50 for metronidazole-resistant Trichomonas vaginalis IR78 trophozoites; type: functional
How it was run: (§2)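 Selectivity index = Vero CC50 (24 h resazurin, probit) divided by trophozoite IC50 (24 h resazurin, probit) for the named T. vaginalis isolate.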

Trichomonas vaginalis [8] = test: Trichomonacidal activity against metronidazole-resistant Trichomonas vaginalis IR78 trophozoites after 24 hrs by resazurin dye based fluorescence assay; type: functional, organism-based; settings: IR78, 24 h; how it was run: as §1
[9] = Cytotoxicity against african green monkey Vero cells assessed as inhibition of cell growth at 300 uM after 24 hrs by resazurin dye based fluorescence assay; settings: chlorocebus sabaeus, read-out: Activity
[10] = Selectivity index, ratio of CC50 for african green monkey Vero cells to IC50 for metronidazole-sensitive Trichomonas vaginalis JH31A#4 trophozoites; type: functional; how it was run: as §2
[11] = Cytotoxicity against african green monkey Vero cells assessed as inhibition of cell growth after 24 hrs by resazurin dye based fluorescence assay; settings: chlorocebus sabaeus
How it was run: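 Vero CCL-81 cells (50,000/well, RPMI with 10% FBS) attached 6 h at 37 °C, then 24 h with compound. Resazurin added for 3 h, fluorescence at ex 535/em 590 nm. Triplicates in two independent assays; CC50 and 95% confidence limits by probit analysis.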

Structure (SMILES)	CC50 at 48 h [1] [µM]	IC50 (Trypanosoma cruzi [2]) [µM]	selectivity ratio [3]	IC50 (Trichomonas vaginalis [4]) [µM]	selectivity ratio [5]	IC50 (Trypanosoma cruzi [6]) [µM]	Ratio CC50/IC50 [7]	IC50 (Trichomonas vaginalis [8]) [µM]	inhibition at 24 h, 300 µM [9] [%]	Ratio CC50/IC50 [10]	CC50 at 24 h [11] [µM]
NC(=O)CN1c2ccc([N+](=O)[O-])cc2C(=O)N(Cc2ccccc2)C1C(N)=O (configuration not stated)	> 256	> 256									
O=C(c1ccccc1)n1c2ccc([N+](=O)[O-])cc2c(=O)n1Cc1ccccc1	146	> 256	< 0.57	197							
O=C(O)CCn1c2ccc([N+](=O)[O-])cc2c(=O)n1Cc1ccccc1	> 256	> 256									
CC(=O)n1c2ccc([N+](=O)[O-])cc2c(=O)n1Cc1ccccc1	> 256	> 256		213							
CNC(=O)CCCn1c2ccc([N+](=O)[O-])cc2c(=O)n1Cc1ccccc1	> 256	13.3	> 19.3	182	> 171	1.5					
O=[N+]([O-])c1ccc2nn(Cc3ccccc3)c(OCCOc3c4cc([N+](=O)[O-])ccc4nn3Cc3ccccc3)c2c1	> 256	> 256									
NC(=O)C1Nc2ccc([N+](=O)[O-])cc2C(=O)N1Cc1ccccc1 (configuration not stated)	> 256	> 256									
O=[N+]([O-])c1ccc2nn(Cc3ccccc3)c(OCCCO)c2c1	> 256	64.9	> 3.94	7.25			>32.9	9.11	14.5	>41.4	> 300
O=c1c2cc([N+](=O)[O-])ccc2n(CCCBr)n1Cc1ccccc1	25.2	2.9	8.69	80.2							
O=C(O)CCCn1c2ccc([N+](=O)[O-])cc2c(=O)n1Cc1ccccc1	> 256	> 256									
COC(=O)CCn1c2ccc([N+](=O)[O-])cc2c(=O)n1Cc1ccccc1	> 256	9.19	> 27.9	376	> 87.4	2.93					
CCOC(=O)CCCn1c2ccc([N+](=O)[O-])cc2c(=O)n1Cc1ccccc1	78.1	11.1	7.01	192							
CCOC(=O)n1c2ccc([N+](=O)[O-])cc2c(=O)n1Cc1ccccc1	122	49	2.49	419							
O=c1c2cc([N+](=O)[O-])ccc2n(CCBr)n1Cc1ccccc1	> 256	2.13	> 120	348	> 225	1.14					
O=c1c2cc([N+](=O)[O-])ccc2n(CCCO)n1Cc1ccccc1	> 256	1.68	> 152	128	> 1024	0.25					
COC(=O)COc1c2cc([N+](=O)[O-])ccc2nn1Cc1ccccc1	> 256	145	> 1.77								
COC(=O)C1Nc2ccc([N+](=O)[O-])cc2C(=O)N1Cc1ccccc1 (configuration not stated)	> 256	216	> 1.18								
COC(=O)CN1c2ccc([N+](=O)[O-])cc2C(=O)N(Cc2ccccc2)C1C(=O)OC (configuration not stated)	205	> 256	< 0.8	58.2							
NC(=O)CCCn1c2ccc([N+](=O)[O-])cc2c(=O)n1Cc1ccccc1	> 256	31	> 8.26	104							

Structure (SMILES)	CC50 at 48 h [1] [µM]	IC50 (Trypanosoma cruzi [2]) [µM]	selectivity ratio [3]	IC50 (Trichomonas vaginalis [4]) [µM]	selectivity ratio [5]	IC50 (Trypanosoma cruzi [6]) [µM]	Ratio CC50/IC50 [7]	IC50 (Trichomonas vaginalis [8]) [µM]	inhibition at 24 h, 300 µM [9] [%]	Ratio CC50/IC50 [10]	CC50 at 24 h [11] [µM]
O=C(OCc1ccccc1)n1c2ccc([N+](=O)[O-])cc2c(=O)n1Cc1ccccc1	86.1	43.6	1.97	589							
C=CCn1c2ccc([N+](=O)[O-])cc2c(=O)n1Cc1ccccc1	192	4.19	45.9	359	122	1.58					
CN(C)C(=O)CCCn1c2ccc([N+](=O)[O-])cc2c(=O)n1Cc1ccccc1	> 256	3.86	> 66.3	48.9	> 474	0.54			< 20	>6.1	> 300
COCCn1c2ccc([N+](=O)[O-])cc2c(=O)n1Cc1ccccc1	> 256	6.56	> 39	285	> 112	2.29					
C#CCn1c2ccc([N+](=O)[O-])cc2c(=O)n1Cc1ccccc1	195	10.8	18.1	261	64.7	3.02					
COc1c2cc([N+](=O)[O-])ccc2nn1C				18.5							
CC(=O)OCCn1c2ccc([N+](=O)[O-])cc2c(=O)n1Cc1ccccc1	> 256	5.43	> 47.1	266	> 1024	0.25					
O=[N+]([O-])c1ccc2nn(Cc3ccccc3)c(OCCBr)c2c1	> 256	> 256		64.8							
CCOC(=O)CCCOc1c2cc([N+](=O)[O-])ccc2nn1Cc1ccccc1	> 256	25.1	> 10.2	20.6	> 10.1	25.4					
N#CCn1c2ccc([N+](=O)[O-])cc2c(=O)n1Cc1ccccc1	> 256	11.7	> 21.9		> 73.1	3.5					
Cc1ccc(S(=O)(=O)n2c3ccc([N+](=O)[O-])cc3c(=O)n2Cc2ccccc2)cc1	> 256	28.8	> 8.9	151							
CCOCCCn1c2ccc([N+](=O)[O-])cc2c(=O)n1Cc1ccccc1	170	6.57	25.9	362	51.5	3.31					
COC(=O)Cn1c2ccc([N+](=O)[O-])cc2c(=O)n1Cc1ccccc1	129	26.2	4.92	535							
O=[N+]([O-])c1ccc2nn(Cc3ccccc3)c(OCCO)c2c1	> 256	> 256		9.82			>6	49.8	14.7	>30.5	> 300
COC(=O)CCOc1c2cc([N+](=O)[O-])ccc2nn1Cc1ccccc1	> 256	> 256		43					< 20	>7	> 300
Cc1ncc([N+](=O)[O-])n1CCO [METRONIDAZOLE]				1.43			>100	5.78		>100	> 600
O=c1c2cc([N+](=O)[O-])ccc2n(CCOc2c3cc([N+](=O)[O-])ccc3nn2Cc2ccccc2)n1Cc1ccccc1	> 256	> 256									
C=Cn1c2ccc([N+](=O)[O-])cc2c(=O)n1Cc1ccccc1	160	2.75	58.4	258	341	0.47					
COCCOc1c2cc([N+](=O)[O-])ccc2nn1Cc1ccccc1	> 256	> 256		107							
